Assay outcomes: PubChem BioAssay, several laboratories
STAT3 act-1: activators of IL-6 induced STAT3 signaling. AID 871. actives 0.91% (n = 190,000). activation (% of control), % at 5.6 µM. U3A cells, IL-6 STAT3-luciferase reporter, luminescence; 100% = signal with IL-6 EC80 alone;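 active = activation above the screen-wide mean of compound activation plus 3 SD, cut at about 130% in these data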;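 also: 0% = background luminescence of wells with medium and substrate only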
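Material: human U3A cells carrying STAT3-luciferase construct. Measured by: reporter luminescence signal. Timing: compound 1 h, then IL-6 6 h at 37 °C.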
NF-kB expr up: raises NF-kB expression in human neuronal cells. NF-kB reporter expression; stronger effect = higher value. actives 1.6% (n = 190,000). fold change at 12.5 µM. AID 1239; in the data active = fold change above about 3.3
STAT1 act-1: STAT1 signaling activation; AID 932; actives 2.6% (n = 200,000); activation (% of control), % at 5.5 µM; NIH 3T3 STAT1-luciferase reporter, IFN-gamma, luminescence; 100% = IFN-gamma alone, no compound;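 active = activation above the screen-wide mean activation plus 3 SD, cut at about 130% in these data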;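 also: raw ratio to IFN-gamma control signal so 100% means no change and 0% no light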
STAT3 inh: STAT3 signaling inhibition; U3A cells, IL-6 STAT3-luciferase reporter, luminescence; host cell line lacks STAT1; inhibition, % at 5.5 µM; actives 0.89% (n = 190,000);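 active = inhibition above the mean inhibition across all screened compounds plus 3 SD, cut at about 44% in these data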;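 also: 0% = DMSO only wells and 100% = 100 µM nifuroxazide control wells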
APP 5'UTR act: APP 5'UTR luciferase reporter activation; actives 1% (n = 190,000); activation, % at 2 µM; AID 1276; SH-SY5Y APP 5'UTR luciferase reporter, luminescence; zero percent = DMSO vehicle wells;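 active = activation above a set limit, based on mean plus 3 SD of controls, cut at about 140% in these data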
STAT1 blocker: STAT1 signaling inhibition; inhibition, % at 5.5 µM; actives 0.35% (n = 200,000); AID 920; NIH 3T3 STAT1-luciferase reporter, IFN-gamma, luminescence;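 active = inhibition above a set limit, the mean inhibition across all tested compounds plus 3 SD, cut at about 34% in these data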;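 also: 0% = IFN-gamma with DMSO and 100% = IFN-gamma with 300 µM nifuroxazide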
STAT3 act-2: confirmation of STAT3 signaling activators. potentiation (% of control), % at 5.7 µM. actives 64% (n = 1,200). U3A STAT3-luciferase reporter, IL-6 potentiation, luminescence; U3A cells lack STAT1; 100 means same as IL-6 alone. AID 1267. shares compounds with STAT3 act-1;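 active = percent activation of the STAT3 luciferase reporter above a set limit taken from the earlier primary screen, cut at about 130% in these data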;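 also: 0% = background signal of medium plus substrate and 100% = median of IL-6 with DMSO wells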
NFkB act 2: activates NF-kappaB, counter-screen to STAT3 activators. AID 1309. actives 11% (n = 1,200). activation (% of control), % at 5.7 µM. human cells, NF-kappaB reporter activation. shares compounds with STAT3 act-1; in the data active = activation above about 120%;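 also: reporter induced by TNF-alpha stimulation; 100% = median of stimulated DMSO wells and 0% = no signal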
STAT1 act-2: counter-screen for STAT3 activators: STAT1 activation; shares compounds with STAT3 act-1; NIH 3T3 STAT1-luciferase reporter, IFN-gamma, luminescence; actives 13% (n = 1,200); AID 1318; activation (% of control), % at 5.7 µM;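 active = activation above the solvent-only control well mean plus 3 SD, set per screening run, cut at about 120% in these data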;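 also: 100% = IFN-gamma with DMSO median signal so 100% means no change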
An asterisk follows results filed as active; . = no result shown. Rows were chosen to be rich in hits. Some 5.1% of all compounds tested hit in one or more screens of this group.

SMILES | STAT3 act-1 | NF-kB expr up | STAT1 act-1 | STAT3 inh | APP 5'UTR act | STAT1 blocker | STAT3 act-2 | NFkB act 2 | STAT1 act-2
Cc1ccc(S(=O)(=O)N2CCCCC2)cc1C(=O)Nc1ccc2cn[nH]c2c1 | 151* | 0.87 | 87 | -49 | 2 | 15 | 135* | 101 | 94
Cc1cccc(NC(=S)NC(=O)c2cccs2)n1 | 141* | 2 | 120 | -36 | 82 | -22 | 138* | 117 | 119
Cc1oc(/N=C/c2ccc(Cl)cc2)c(C#N)c1C | 146* | 1.2 | 109 | -50 | 1 | -9 | 136* | 104 | 113
O=C(O)C1CCCCC1C(=O)Nc1ccccc1Nc1ccccc1 (stereo unspecified) | 82 | 1 | 105 | 23 | -19 | -6 | . | . | .
CCN(CC)S(=O)(=O)c1cccc(C(=O)N/N=C/c2ccccn2)c1 | 101 | 1.1 | 105 | 0 | 1 | -5 | . | . | .
O=c1[nH][nH]cc1C=NCc1cccc(C(F)(F)F)c1 | 107 | 1 | 103 | -1 | 7 | -4 | . | . | .
CCOc1ccc(NC(=O)Cn2cncc2-c2ccc([N+](=O)[O-])cc2)cc1 | 103 | 1.5 | 117 | 2 | -8 | -18 | . | . | .
Cc1ccc(C(=O)Nc2ccc3cn[nH]c3c2)cc1S(=O)(=O)N1CCCCC1 | 143* | 1.6 | 118 | -41 | 46 | -20 | 139* | 116 | 142*
CCOC(=O)Cc1c(C)nc2c(-c3ccc(Cl)cc3)cnn2c1C | 89 | 1.2 | 106 | 15 | -5 | -6 | . | . | .
O=C(COc1ccc(Br)cc1)Nc1ccc(Cc2ccncc2)cc1 | 84 | 1.1 | 99 | 25 | -9 | -1 | . | . | .
Cc1cccc(NS(=O)(=O)c2ccc(C)c(C(=O)OCC(=O)Nc3cc(C)on3)c2)c1 | 140* | 3 | 93 | -43 | -8 | 8 | 140* | 106 | 101
C=CCOC(=O)Nc1c(C(=O)OC)[nH]c2ccccc12 | 148* | 0.7 | 86 | -45 | -7 | 15 | 150* | 105 | 93
CC(C)CC(=O)NS(=O)(=O)c1ccc(NS(C)(=O)=O)cc1 | 103 | 1.2 | 100 | -1 | -13 | 1 | . | . | .
Oc1ccc(Cl)cc1-c1cc(-c2ccccc2)n[nH]1 | 148* | 1.8 | 111 | -52 | 36 | -12 | 142* | 114 | 125*
C#CCn1c(=NC(=O)c2cccs2)sc2cccc(OC)c21 | 122 | 1.4 | 122 | -22 | 16 | -24 | . | . | .
CCc1cccc2c(C(=O)COC(=O)c3c(C)noc3C)c[nH]c12 | 94 | 1.1 | 108 | 10 | -7 | -9 | . | . | .
O=C(COc1cccc(F)c1)N[C@@H](Cc1ccccc1)c1nc2ccccc2[nH]1 | 103 | 0.92 | 98 | 2 | -1 | 3 | . | . | .
Cc1cc(C)c(S(=O)(=O)/N=C2/C=C(SCC(=O)O)C(=O)c3ccccc32)cc1C | 139* | 0.7 | 93 | -37 | -12 | 6 | 135* | 97 | 96
Cc1noc(C)c1N=Nc1ccc(Br)cc1C(=O)O | 102 | 1.1 | 104 | 4 | 3 | -4 | . | . | .
Cc1cccc(N=Nc2c(C)nn(-c3ccccc3)c2N)c1C | 86 | 1.2 | 91 | 17 | 42 | 10 | . | . | .
Cc1ccc(-c2nc(NCc3ccco3)c3ccccc3n2)cc1 | 139* | 1.4 | 98 | -46 | 7 | 3 | 153* | 109 | 109
COc1cc2c(cc1NC(=O)C(C)OC(=O)c1ccc(S(=O)(=O)Nc3ccccc3Cl)cc1)oc1ccccc12 (stereo unspecified) | 141* | . | 102 | -41 | 35 | -4 | 128 | 106 | 104
O=C(NC(=S)Nc1ccccc1N1CCCC1)c1ccc(F)cc1 | 145* | 1.1 | 91 | -39 | -5 | 8 | 149* | 104 | 91
CCCC(=O)Nc1c(C(=O)OCC)[nH]c2ccccc12 | 169* | 1 | 90 | -77 | -2 | 11 | 149* | 102 | 90
CCOc1ccccc1C(=O)Nn1c(C2CCC2)nc2ccccc2c1=O | 162* | 0.68 | 103 | -70 | -3 | -3 | 158* | 98 | 99
SMILES | STAT3 act-1 | NF-kB expr up | STAT1 act-1 | STAT3 inh | APP 5'UTR act | STAT1 blocker | STAT3 act-2 | NFkB act 2 | STAT1 act-2
N=c1oc2cc(O)ccc2cc1C(=O)Nc1ccccn1 | 108 | 1.4 | 110 | -3 | -10 | -11 | . | . | .
CCC(C(=O)Nc1ccccc1OC)n1c(C(=O)OC)cc2ccsc21 (stereo unspecified) | 142* | 0.78 | 87 | -45 | 7 | 14 | 148* | 104 | 87
COc1cccc(CN2CCN(Cc3ccc4c(NC(C)=O)cccc4n3)CC2CCO)c1 (stereo unspecified) | 98 | 0.98 | 103 | 4 | 1 | -5 | . | . | .
CCOC(=O)C1(CC2CCCCO2)CCN(Cc2cc3ccccc3[nH]2)CC1 (stereo unspecified) | 144* | 1 | 81 | -49 | 14 | 19 | 136* | 104 | 95
CC12CN(NC(=O)c3ccccc3F)C3(C#N)CC1CCC23C (stereo unspecified) | 107 | 0.98 | 96 | 0 | 7 | 3 | . | . | .
Cc1onc(-c2ccccc2Cl)c1C(=O)Oc1cccc2cccnc12 | 98 | 0.95 | 88 | 13 | 11 | 13 | . | . | .
O=C(Nc1ccc(Cl)c(Cl)c1)c1ccncc1 | 89 | 1.5 | 122 | 14 | 14 | -27 | . | . | .
O=C(COC(=O)c1ccc2c(c1)C(=O)N(Cc1ccncc1)C2=O)Nc1ccccc1[N+](=O)[O-] | 138* | 1.1 | 89 | -45 | 5 | 12 | 147* | 107 | 96
CCOC(=O)CN1C=C(c2ccc3ccccc3n2)C(C[N+](=O)[O-])c2ccccc21 (stereo unspecified) | 157* | 2.5 | 100 | -59 | 59 | 0 | 136* | 108 | 104
COc1ccccc1-c1n[nH]c(=S)n1-c1ccccc1 | 137* | 1.3 | 98 | -38 | 4 | 2 | 104 | 104 | 105
CCC(=O)Nc1ccc(C(=O)N/N=C/c2ccccc2[N+](=O)[O-])cc1 | 109 | 0.92 | 103 | 0 | 30 | -3 | . | . | .
C#CCn1c(=NC(=O)c2ccc(S(=O)(=O)N3CCc4ccccc4C3)cc2)sc2cc(S(N)(=O)=O)ccc21 | 144* | 1.1 | 100 | -57 | 5 | -1 | 138* | 113 | 102
Cc1ccc(OCC(=O)Nc2cccc3nsnc23)c(C)c1 | 145* | 0.9 | 95 | -53 | 19 | 5 | 131 | 105 | 94
CC1(C)Cc2nc3sc4c(=O)[nH]cnc4c3cc2CS1 | 114 | 1.5 | 111 | -15 | -4 | -12 | . | . | .
CCN(CC)S(=O)(=O)c1cc(C(=O)OCC(=O)Nc2cccc(S(=O)(=O)N(C)C)c2)ccc1F | 108 | 0.94 | 95 | 3 | -7 | 5 | . | . | .
CS(=O)(=O)N1N=C(c2ccc(Br)cc2)CC1c1cccs1 (stereo unspecified) | 110 | 2 | 114 | -12 | 8 | -19 | . | . | .
